pIC50: −log10 of the molar value. ≈ marks a conversion by molar mass, not a printed value. Calls of active or inactive are those of the source. The rule behind the calls is not given here.
Columns and labels:
[1] = target: T1, Serine-protein kinase ATM (Homo sapiens, UniProt Q13315); assay: Inhibition of ATM in human HT-29 cells assessed as reduction in ATM phosphorylation at Ser-1981 residue up to 30 uM incubated for 1 hr followed by X-ray irradiation by Hoeschst staining based plate reader analysis; type: cell-based
[2] = Volume of distribution at steady state in Han Wistar rat at 2 mg/kg, iv or 5 mg/kg, po; type: ADME, organism-based; conditions: in vivo, read-out: Vdss
[3] = Clearance in dog at 1 mg/kg, iv or 2 mg/kg, po; type: ADME, organism-based, Canis lupus familiaris; conditions: in vivo
[4] = Clearance in Han Wistar rat at 2 mg/kg, iv or 5 mg/kg, po; type: ADME, organism-based; conditions: in vivo
[5] = Thermodynamic solubility of the compound in 0.1M aqueous phosphate buffer at pH 7.4 after 24 hrs by LC-UV analysis; type: physicochemical; conditions: read-out: Therm_solubility
Method in brief: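 Solid samples equilibrated in 0.1 M aqueous phosphate buffer, pH 7.4, for 24 h at 25 °C.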

[6] = Apparent permeability from apical to basolateral side in human Caco2 cells; type: ADME, cell-based; conditions: Caco-2
[7] = Fraction unbound in human plasma by equilibrium dialysis method; type: ADME, cell-free
[8] = Fraction unbound in mouse plasma by equilibrium dialysis method; type: ADME, cell-free
[9] = Fraction unbound in rat plasma by equilibrium dialysis method; type: ADME, cell-free
[10] = Fraction unbound in dog plasma by equilibrium dialysis method; type: ADME, cell-free, Canis lupus familiaris
[11] = Intrinsic clearance in human hepatocytes assessed per million cells; type: ADME, cell-based, Hepatocyte; conditions: read-out: CLH
Method in brief: (§1)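 Intrinsic clearance measured in hepatocytes of each species, reported as µL/min/10⁶ cells.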

[12] = Intrinsic clearance in mouse hepatocytes assessed per million cells; type: ADME, cell-based, Hepatocyte; conditions: read-out: CLH; method in brief: as §1
[13] = Intrinsic clearance in rat hepatocytes assessed per million cells; type: ADME, cell-based, Hepatocyte; conditions: read-out: CLH; method in brief: as §1
[14] = Intrinsic clearance in dog hepatocytes assessed per million cells; type: ADME, cell-based, Canis lupus familiaris, Hepatocyte; conditions: read-out: CLH; method in brief: as §1
[15] = Volume of distribution at steady state in dog at 1 mg/kg, iv or 2 mg/kg, po; type: ADME, organism-based, Canis lupus familiaris; conditions: in vivo, read-out: Vdss
[16] = Oral bioavailability in Han Wistar rat at 5 mg/kg; type: ADME, organism-based; conditions: in vivo
[17] = Oral bioavailability in dog at 2 mg/kg; type: ADME, organism-based, Canis lupus familiaris; conditions: in vivo
[18] = AUC (0 to 24 hrs) in nude mouse at 50 mg/kg, po; type: ADME, organism-based; parameters: dose 50 mg/kg, time < 24 hr, route oral; conditions: in vivo
Method in brief: (§2)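 Nude mice, single oral dose of 50 mg/kg. Vehicle was either a propylene glycol aqueous solution or 10% DMSO:90% captisol solution.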

[19] = target: Serine/threonine-protein kinase mTOR (Homo sapiens, UniProt P42345); assay: Inhibition of C-terminal FLAG-tagged recombinant mTOR (1362 to 2549 residues) (unknown origin) using Biotin-Ahx-Lys-Lys-Ala-Asn-Gln-Val-Phe-Leu-Gly-Phe-Thr-Tyr-Val-Ala-Pro-Ser-Val-Leu-Glu-Ser-Val-Lys-Glu-NH2 as substrate after 90 mins by AlphaScreen assay
[20] = target: T2, DNA-dependent protein kinase catalytic subunit (Homo sapiens, UniProt P78527); assay: Inhibition of DNAPK (unknown origin) using p53-based peptide substrate preincubated for 5 min prior to ATP addition
[21] = target: T3, Phosphatidylinositol 4,5-bisphosphate 3-kinase catalytic subunit alpha isoform (Homo sapiens, UniProt P42336); assay: Inhibition of human recombinant PI3Kalpha using PIP2/ATP as substrate incubated for 20 mins followed by substrate addition by Kinase Glo reagent based luminescence assay
T3 sequence (P42336 whole entry, canonical isoform): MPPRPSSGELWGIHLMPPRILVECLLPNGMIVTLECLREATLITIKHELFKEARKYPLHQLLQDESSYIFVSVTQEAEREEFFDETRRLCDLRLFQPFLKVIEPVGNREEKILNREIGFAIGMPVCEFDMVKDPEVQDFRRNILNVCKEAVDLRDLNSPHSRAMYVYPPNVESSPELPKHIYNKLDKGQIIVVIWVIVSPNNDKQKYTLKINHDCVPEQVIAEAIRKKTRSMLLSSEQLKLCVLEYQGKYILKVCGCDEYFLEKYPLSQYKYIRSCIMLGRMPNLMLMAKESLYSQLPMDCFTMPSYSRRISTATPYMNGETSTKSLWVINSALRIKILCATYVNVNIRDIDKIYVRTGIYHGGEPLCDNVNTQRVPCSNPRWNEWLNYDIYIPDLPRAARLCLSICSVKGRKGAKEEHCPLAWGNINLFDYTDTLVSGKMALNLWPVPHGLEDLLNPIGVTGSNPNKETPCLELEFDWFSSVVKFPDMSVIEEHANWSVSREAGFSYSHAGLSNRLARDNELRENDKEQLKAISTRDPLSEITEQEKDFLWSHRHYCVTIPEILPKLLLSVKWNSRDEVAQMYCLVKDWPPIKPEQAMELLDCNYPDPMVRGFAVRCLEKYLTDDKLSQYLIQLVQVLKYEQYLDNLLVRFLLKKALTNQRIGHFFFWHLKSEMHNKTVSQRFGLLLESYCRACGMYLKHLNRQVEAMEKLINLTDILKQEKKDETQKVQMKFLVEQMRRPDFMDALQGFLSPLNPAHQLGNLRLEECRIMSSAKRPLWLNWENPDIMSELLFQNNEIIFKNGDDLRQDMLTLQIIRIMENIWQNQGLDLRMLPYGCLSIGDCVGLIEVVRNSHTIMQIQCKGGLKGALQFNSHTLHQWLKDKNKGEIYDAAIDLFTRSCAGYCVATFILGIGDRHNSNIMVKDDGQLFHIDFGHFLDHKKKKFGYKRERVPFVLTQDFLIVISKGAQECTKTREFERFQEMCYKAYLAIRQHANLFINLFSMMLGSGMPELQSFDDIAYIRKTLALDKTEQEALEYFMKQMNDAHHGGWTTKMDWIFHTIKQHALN

[22] = target: T4, Phosphatidylinositol 4,5-bisphosphate 3-kinase catalytic subunit beta isoform (Homo sapiens, UniProt P42338); assay: Inhibition of human recombinant PI3Kbeta using PIP2/ATP as substrate incubated for 20 mins followed by substrate addition by Kinase Glo reagent based luminescence assay
T4 sequence (P42338 whole entry, canonical isoform): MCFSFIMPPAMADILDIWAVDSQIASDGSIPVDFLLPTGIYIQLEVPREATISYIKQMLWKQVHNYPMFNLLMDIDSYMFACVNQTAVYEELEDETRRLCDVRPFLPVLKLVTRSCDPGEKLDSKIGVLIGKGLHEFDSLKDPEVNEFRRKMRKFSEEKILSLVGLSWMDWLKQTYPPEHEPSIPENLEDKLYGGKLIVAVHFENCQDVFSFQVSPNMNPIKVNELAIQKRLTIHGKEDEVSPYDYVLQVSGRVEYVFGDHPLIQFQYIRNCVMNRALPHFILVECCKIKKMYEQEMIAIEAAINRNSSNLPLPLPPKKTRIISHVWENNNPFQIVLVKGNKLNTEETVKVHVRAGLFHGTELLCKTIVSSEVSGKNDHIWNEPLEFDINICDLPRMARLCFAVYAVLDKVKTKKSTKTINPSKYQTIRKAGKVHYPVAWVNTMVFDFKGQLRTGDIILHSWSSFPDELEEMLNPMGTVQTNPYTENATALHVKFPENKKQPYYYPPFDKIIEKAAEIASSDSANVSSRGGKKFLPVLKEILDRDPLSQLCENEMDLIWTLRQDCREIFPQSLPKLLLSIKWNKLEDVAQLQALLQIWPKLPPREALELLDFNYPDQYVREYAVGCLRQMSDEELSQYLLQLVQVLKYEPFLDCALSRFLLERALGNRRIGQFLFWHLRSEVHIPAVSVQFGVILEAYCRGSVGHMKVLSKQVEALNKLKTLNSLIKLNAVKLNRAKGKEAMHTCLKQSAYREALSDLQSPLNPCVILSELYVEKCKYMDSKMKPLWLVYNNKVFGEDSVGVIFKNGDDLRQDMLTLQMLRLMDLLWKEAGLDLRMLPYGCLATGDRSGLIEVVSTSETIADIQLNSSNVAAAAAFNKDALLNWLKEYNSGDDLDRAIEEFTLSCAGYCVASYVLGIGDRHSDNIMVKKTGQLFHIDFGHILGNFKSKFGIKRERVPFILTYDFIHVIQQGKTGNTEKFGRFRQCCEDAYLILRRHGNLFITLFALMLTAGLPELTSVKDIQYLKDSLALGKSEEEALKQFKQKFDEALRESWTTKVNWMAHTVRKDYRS

[23] = target: Phosphatidylinositol 4,5-bisphosphate 3-kinase catalytic subunit gamma isoform (Homo sapiens, UniProt P48736); assay: Inhibition of human recombinant PI3Kgamma using PIP2/ATP as substrate incubated for 20 mins followed by substrate addition by Kinase Glo reagent based luminescence assay
Sequence of Phosphatidylinositol 4,5-bisphosphate 3-kinase catalytic subunit gamma isoform (P48736 whole entry, canonical isoform): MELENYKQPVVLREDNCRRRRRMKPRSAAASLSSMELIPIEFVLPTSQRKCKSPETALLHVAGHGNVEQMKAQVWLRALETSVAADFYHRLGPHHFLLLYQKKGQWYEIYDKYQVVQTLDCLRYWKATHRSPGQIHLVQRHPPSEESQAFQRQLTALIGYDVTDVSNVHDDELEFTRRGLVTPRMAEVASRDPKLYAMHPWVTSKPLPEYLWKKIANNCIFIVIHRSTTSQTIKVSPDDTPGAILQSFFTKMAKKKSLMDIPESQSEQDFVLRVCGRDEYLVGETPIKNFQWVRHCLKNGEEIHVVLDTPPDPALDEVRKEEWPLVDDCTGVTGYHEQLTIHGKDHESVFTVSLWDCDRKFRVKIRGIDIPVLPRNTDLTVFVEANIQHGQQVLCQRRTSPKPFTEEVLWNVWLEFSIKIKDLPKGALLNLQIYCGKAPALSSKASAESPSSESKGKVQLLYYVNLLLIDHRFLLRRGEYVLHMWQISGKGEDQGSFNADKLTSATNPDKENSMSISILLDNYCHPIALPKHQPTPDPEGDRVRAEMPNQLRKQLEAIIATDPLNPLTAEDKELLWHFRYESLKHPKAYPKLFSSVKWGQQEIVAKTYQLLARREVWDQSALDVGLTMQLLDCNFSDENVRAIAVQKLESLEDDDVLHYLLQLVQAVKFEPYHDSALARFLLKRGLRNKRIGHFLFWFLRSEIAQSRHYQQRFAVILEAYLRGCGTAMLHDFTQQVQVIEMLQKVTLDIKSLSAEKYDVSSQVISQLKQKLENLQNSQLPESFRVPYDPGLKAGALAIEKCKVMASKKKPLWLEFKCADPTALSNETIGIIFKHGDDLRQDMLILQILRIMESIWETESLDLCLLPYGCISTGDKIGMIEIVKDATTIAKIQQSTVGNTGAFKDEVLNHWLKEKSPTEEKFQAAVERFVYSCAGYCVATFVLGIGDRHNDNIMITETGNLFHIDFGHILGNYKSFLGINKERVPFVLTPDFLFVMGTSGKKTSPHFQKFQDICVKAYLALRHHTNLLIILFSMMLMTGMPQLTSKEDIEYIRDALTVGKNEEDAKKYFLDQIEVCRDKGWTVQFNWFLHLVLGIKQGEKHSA

[24] = target: Glycogen synthase kinase-3 beta (Homo sapiens, UniProt P49841); assay: Inhibition of GSK3beta (unknown origin)
Sequence of Glycogen synthase kinase-3 beta (P49841 whole entry): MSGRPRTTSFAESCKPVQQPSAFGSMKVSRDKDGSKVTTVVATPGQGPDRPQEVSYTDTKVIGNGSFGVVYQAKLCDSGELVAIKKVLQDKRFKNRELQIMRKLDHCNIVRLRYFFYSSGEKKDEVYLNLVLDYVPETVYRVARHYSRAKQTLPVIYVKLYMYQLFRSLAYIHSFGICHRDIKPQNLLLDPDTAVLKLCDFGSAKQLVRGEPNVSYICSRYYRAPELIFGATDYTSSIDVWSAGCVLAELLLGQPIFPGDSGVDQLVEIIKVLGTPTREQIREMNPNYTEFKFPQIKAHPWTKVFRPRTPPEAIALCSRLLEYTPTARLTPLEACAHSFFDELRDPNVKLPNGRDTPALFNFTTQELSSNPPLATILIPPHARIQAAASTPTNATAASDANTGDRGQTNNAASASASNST

[25] = target: Vascular endothelial growth factor receptor 2 (Homo sapiens, UniProt P35968); assay: Inhibition of KDR (unknown origin)
Sequence of Vascular endothelial growth factor receptor 2 (P35968 whole entry): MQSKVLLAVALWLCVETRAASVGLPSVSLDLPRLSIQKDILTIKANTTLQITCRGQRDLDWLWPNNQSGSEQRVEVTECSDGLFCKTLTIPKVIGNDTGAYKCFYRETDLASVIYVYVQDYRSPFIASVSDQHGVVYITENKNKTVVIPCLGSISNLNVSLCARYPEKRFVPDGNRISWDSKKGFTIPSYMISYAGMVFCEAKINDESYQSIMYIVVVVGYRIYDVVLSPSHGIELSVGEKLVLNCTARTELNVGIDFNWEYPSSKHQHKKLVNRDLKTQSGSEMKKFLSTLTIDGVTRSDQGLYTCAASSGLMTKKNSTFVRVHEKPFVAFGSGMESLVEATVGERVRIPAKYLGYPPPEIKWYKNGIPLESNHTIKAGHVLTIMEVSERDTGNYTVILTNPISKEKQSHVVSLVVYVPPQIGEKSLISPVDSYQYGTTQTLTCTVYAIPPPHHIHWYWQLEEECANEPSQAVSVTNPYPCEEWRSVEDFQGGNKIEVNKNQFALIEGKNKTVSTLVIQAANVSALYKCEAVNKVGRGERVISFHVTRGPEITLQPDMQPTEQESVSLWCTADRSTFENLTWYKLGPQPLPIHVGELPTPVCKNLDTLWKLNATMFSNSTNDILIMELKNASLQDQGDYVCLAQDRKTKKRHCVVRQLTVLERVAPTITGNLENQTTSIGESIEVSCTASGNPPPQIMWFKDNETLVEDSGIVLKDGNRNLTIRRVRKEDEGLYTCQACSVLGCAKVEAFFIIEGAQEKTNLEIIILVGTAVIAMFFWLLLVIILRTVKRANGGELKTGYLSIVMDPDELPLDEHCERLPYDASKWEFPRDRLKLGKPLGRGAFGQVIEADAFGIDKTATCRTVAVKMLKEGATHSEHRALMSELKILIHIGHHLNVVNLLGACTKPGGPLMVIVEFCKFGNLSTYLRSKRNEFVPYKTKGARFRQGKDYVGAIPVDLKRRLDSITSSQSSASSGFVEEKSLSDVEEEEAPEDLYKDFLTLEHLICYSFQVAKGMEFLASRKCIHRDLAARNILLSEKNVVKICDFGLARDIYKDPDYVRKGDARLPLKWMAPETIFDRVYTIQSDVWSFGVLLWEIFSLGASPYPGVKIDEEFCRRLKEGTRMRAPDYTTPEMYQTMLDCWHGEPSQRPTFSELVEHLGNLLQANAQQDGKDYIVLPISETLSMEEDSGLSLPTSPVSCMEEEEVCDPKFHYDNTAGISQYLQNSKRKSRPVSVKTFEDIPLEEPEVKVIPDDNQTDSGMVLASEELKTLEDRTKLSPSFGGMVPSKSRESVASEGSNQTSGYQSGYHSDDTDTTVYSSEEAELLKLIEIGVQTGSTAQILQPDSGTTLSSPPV

[26] = target: T2, DNA-dependent protein kinase catalytic subunit; assay: Inhibition of DNAPK phosphorylation at Ser-2056 residue in human HT-29 cells; type: cell-based
[27] = target: Dual specificity protein kinase CLK1 (Homo sapiens) (UniProt P49759); assay: Inhibition of N-terminal His6-tagged recombinant human CLK1 (130-end residues) expressed in baculovirus infected Sf21 cells at 1 uM relative to control
[28] = target: Dual specificity protein kinase CLK4 (Homo sapiens) (UniProt Q9HAZ1); assay: Inhibition of recombinant human CLK4 at 1 uM
[29] = target: T5, Tyrosine-protein kinase Mer (Homo sapiens) (UniProt Q12866); assay: Inhibition of N-terminal GST-tagged recombinant human Mer (557 to 882 residues) expressed in baculovirus infected Sf21 cells using GGMEDIYFEFMGGKKK as substrate at 1 uM relative to control
T5 sequence (whole entry): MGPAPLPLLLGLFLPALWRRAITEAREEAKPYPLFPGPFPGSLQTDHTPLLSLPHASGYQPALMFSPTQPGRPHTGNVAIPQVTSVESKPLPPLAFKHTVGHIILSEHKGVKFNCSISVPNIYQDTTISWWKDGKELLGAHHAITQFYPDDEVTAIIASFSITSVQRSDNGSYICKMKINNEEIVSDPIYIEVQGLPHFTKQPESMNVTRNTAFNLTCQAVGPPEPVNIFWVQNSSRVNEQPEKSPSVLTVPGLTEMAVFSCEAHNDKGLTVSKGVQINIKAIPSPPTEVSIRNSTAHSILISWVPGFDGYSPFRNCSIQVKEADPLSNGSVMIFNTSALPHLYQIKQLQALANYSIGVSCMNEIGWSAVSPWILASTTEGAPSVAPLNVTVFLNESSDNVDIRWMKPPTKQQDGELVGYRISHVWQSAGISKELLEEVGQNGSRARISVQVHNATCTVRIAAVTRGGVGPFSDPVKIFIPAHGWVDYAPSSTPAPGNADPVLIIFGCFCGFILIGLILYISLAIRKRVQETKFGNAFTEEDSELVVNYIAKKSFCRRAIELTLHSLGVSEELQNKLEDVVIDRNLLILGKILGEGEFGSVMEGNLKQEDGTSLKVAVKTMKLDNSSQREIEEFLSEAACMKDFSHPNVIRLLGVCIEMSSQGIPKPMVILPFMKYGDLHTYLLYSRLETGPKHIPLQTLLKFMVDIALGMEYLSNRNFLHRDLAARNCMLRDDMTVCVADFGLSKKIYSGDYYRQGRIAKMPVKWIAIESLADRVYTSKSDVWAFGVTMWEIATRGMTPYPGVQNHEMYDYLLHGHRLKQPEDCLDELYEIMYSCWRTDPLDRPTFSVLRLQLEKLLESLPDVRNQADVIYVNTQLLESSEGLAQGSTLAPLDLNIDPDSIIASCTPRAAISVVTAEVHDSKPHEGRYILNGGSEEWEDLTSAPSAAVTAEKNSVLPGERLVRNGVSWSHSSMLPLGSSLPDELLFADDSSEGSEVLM

SW-620 = assay: Antitumor activity against human SW620 cells xenografted in immunocompromised athymic Swiss nude mouse assessed as tumor growth inhibition at 50 mg/kg bid administered via oral gavage for 3 days a week for 3 weeks regime after 24 hrs of topoisomerase-1 inhibitor irinotecan administration; type: functional, organism-based
[30] = target: T3, Phosphatidylinositol 4,5-bisphosphate 3-kinase catalytic subunit alpha isoform; assay: Inhibition of PI3Kalpha in human BT474 cells assessed as reduction in AKT phosphorylation at Thr-308 residue; type: cell-based
[31] = target: T4, Phosphatidylinositol 4,5-bisphosphate 3-kinase catalytic subunit beta isoform; assay: Inhibition of PI3Kbeta (unknown origin) by cell based assay
Mus musculus = assay: Time duration during which free plasma concentration stays above in-vitro ATM IC50 level in nude mouse at 50 mg/kg, po; type: ADME, organism-based; conditions: in vivo; method in brief: as §2
[32] = Cmax in nude mouse at 50 mg/kg, po; type: ADME, organism-based; parameters: dose 50 mg/kg, route oral; conditions: in vivo; method in brief: as §2
in vitro [33] = conditions: human, hepatocytes
in vitro [34] = conditions: rat, hepatocytes
physchem = conditions: octanol/buffer, pH 7.4
[35] = target: T1, Serine-protein kinase ATM; assay: Inhibition of ATM (unknown origin) using p53 as substrate incubated for 30 mins followed by substrate addition measured after 2 hrs in presence of ATP by HTRF method
[36] = target: T1, Serine-protein kinase ATM; assay: Inhibition of ATM phosphorylation at Ser-1981 residue in human HT-29 cells incubated for 1 hr followed by X-ray irradiation by Hoechst staining based fluorescence plate reader analysis; type: cell-based
[37] = target: Serine/threonine-protein kinase ATR (Homo sapiens, UniProt Q13535); assay: Inhibition of ATR in human HT-29 cells assessed as reduction in Chk1 phosphorylation at Ser-345 residue after 60 mins in presence of 4-nitroquinoline-1-oxide by Hoechst 33258 staining based plate reader analysis; type: cell-based
Homo sapiens [38] = species on record: Homo sapiens; assay: Selectivity ratio of IC50 for DNAPK (unknown origin) to IC50 for ATM (unknown origin)
Method in brief: (§3)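 Enzymatic selectivity calculated as the off-target enzyme IC50 over the ATM enzyme IC50. IC50s in µM, taken as means of at least 3 (ATM) or 2 (other enzymes) independent measurements.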

Homo sapiens [39] = species on record: Homo sapiens; assay: Selectivity ratio of IC50 for human recombinant PI3Kalpha to IC50 for ATM (unknown origin); method in brief: as §3
Homo sapiens [40] = species on record: Homo sapiens; assay: Selectivity ratio of IC50 for C-terminal FLAG-tagged recombinant mTOR (1362 to 2549 residues) (unknown origin) to IC50 for ATM (unknown origin); method in brief: as §3
Homo sapiens [41] = species on record: Homo sapiens; assay: Selectivity ratio of IC50 for human recombinant PI3Kbeta to IC50 for ATM (unknown origin); method in brief: as §3
Homo sapiens [42] = species on record: Homo sapiens; assay: Selectivity ratio of IC50 for ATR in human HT-29 cells to IC50 for ATM in human HT-29 cells; type: cell-based
[43] = target: Voltage-gated inwardly rectifying potassium channel KCNH2 (Homo sapiens, UniProt Q12809)
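For logD in this document: determined by the shake flask method.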

Cc1ccc([C@@H](C)Nc2c(C(N)=O)cnc3ccc(C#N)cc23)cc1
inhibition [1]: inactive

COCc1ccc(-c2cc3c(N[C@@H](C)c4ccn(C)n4)c(C(N)=O)cnc3cc2F)cn1
Vd [2]: 1 L/kg | clearance [3]: 13 mL/min/kg | clearance [4]: 13 mL/min/kg | solubility thermodynamic at 24 h [5]: 69 µM (≈ 30 µg/mL) | Papp A→B [6]: 14 ×10⁻⁶ cm/s | fraction unbound [7]: 0.18 | fraction unbound [8]: 0.17 | fraction unbound [9]: 0.12 | fraction unbound [10]: 0.18 | hepatocyte CLint [11]: < 1.5 µL/min/1e6 cells | hepatocyte CLint [12]: 28 µL/min/1e6 cells | hepatocyte CLint [13]: 5.3 µL/min/1e6 cells | hepatocyte CLint [14]: 2 µL/min/1e6 cells | Vd [15]: 1.4 L/kg | bioavailability [16]: 29% | bioavailability [17]: 71% | AUC(0-t) at 24 h [18]: 33 µM·h | pIC50 [19]: 5.83 | pIC50 [20]: 6.43 | pIC50 [21]: 6.35 | pIC50 [22]: 4.89 | pIC50 [23]: 5.15 | pIC50 [24]: < 4.00 | pIC50 [25]: 4.10 | pIC50 [26]: < 4.52 | inhibition [27]: 57% | inhibition [28]: 55% | inhibition [29]: 56% | TGI (SW-620): Active | pIC50 [30]: 4.73 | pIC50 [31]: < 4.76 | Time (Mus musculus): 10 h | Cmax [32]: 17 µM | hepatocyte CLint at 1.5 h (in vitro [33]): < 1.5 µL/min/1e6 cells | hepatocyte CLint at 1.5 h (in vitro [34]): 5.3 µL/min/1e6 cells | logD (physchem): 2.7

CCC(CC)CNc1c(C(N)=O)cnc2ccc(C#N)cc12
pIC50 [35]: 8.10 | pIC50 [36]: 6.09 | pIC50 [37]: 5.36 | solubility thermodynamic at 24 h [5]: 19 µM (≈ 5.63 µg/mL) | pIC50 [19]: 5.46 | pIC50 [20]: 7.01 | pIC50 [21]: 6.61 | pIC50 [22]: 5.24 | pIC50 [23]: < 6.00 | Ratio IC50 (Homo sapiens [38]): > 10 | Ratio IC50 (Homo sapiens [39]): > 10 | Ratio IC50 (Homo sapiens [40]): > 400 | Ratio IC50 (Homo sapiens [41]): > 400 | Ratio IC50 (Homo sapiens [42]): < 10 | pIC50 [24]: 6.26 | pIC50 [25]: 5.09 | pIC50 [43]: 5.64 | hepatocyte CLint at 1.5 h (in vitro [33]): 12 µL/min/1e6 cells | hepatocyte CLint at 1.5 h (in vitro [34]): 74 µL/min/1e6 cells
